ChEMBL document CHEMBL1123247, “Nucleoside conjugates. 7. Synthesis and antitumor activity of 1-beta-D-arabinofuranosylcytosine conjugates of ether lipids” (J Med Chem, 1986)

How the values were obtained:
[1] = test system: L1210; test: Antitumor activity was determined against the ip implanted L1210 leukemia in mice by range in survival days at 200 mg/kg (treatment of 1qd schedule) dosage; Range is 12->45; assay type: functional, Mus musculus; settings: route intraperitoneal
How it was run: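 DBA/2J mice, 23-28 g, in groups of 6, were inoculated ip with 1×10^6 L1210 cells on day 0. Dosing was ip starting 24 h later on the stated daily schedules. Conjugates were given as sonicated solutions and reference prodrugs as suspensions in 0.9% NaCl with 0.5% Tween-80. Mice were observed daily until death or 45 days. Median survival T/C was calculated from survivors per NCI protocols.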

[2] = test system: L1210; test: Antitumor activity was determined against the ic implanted L1210 lymphoid leukemia in mice by range in survival days at 100 mg/kg (1 qd treatment schedule) dosage; Range is 14-18; assay type: functional, Mus musculus
[3] = test system: L1210; test: Antitumor activity against the ic implanted L1210 lymphoid leukemia in mice expressed as optimal dose (1 qd treatment schedule) required to produce greatest increase in life span was determined; assay type: functional, Mus musculus
How it was run: (§1)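 DBA/2J mice, groups of 6 (26-32 g), got 1 × 10^5 L1210 cells ic on day 0. Dosing was ip starting 24 h later, as a sonicated solution or suspension in 0.9% NaCl with 0.5% Tween-80, over a wide dose range. Mice were followed daily until death. Median survival T/C was taken from survivors per NCI protocols, and ILS = (T/C − 1) × 100. Active range means doses giving ILS ≥25%; optimal dose means greatest ILS.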

[4] = test system: L1210; test: Antitumor activity against the ip implanted L1210 leukemia in mice expressed as optimal dose (1 qd treatment schedule) required to produce greatest increase in life span was determined; assay type: functional, Mus musculus
How it was run: (§2)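 DBA/2J mice, groups of 6 (23-28 g), were inoculated ip with 1 × 10^6 L1210 cells on day 0. Dosing was ip from 24 h, in 0.9% NaCl with 0.5% Tween-80 (sonicated solution or suspension). Mice were observed daily until death or day 45. Median survival T/C followed NCI protocols, and ILS = (T/C − 1) × 100. Active range means doses giving ILS ≥25%; optimal dose means greatest ILS.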

[5] = test system: L1210; test: Antitumor activity was determined against the ip implanted L1210 leukemia in mice by change in […] at 200 mg/kg (treatment of 1qd schedule) dosage; assay type: functional, Mus musculus; settings: route intraperitoneal
How it was run: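 DBA/2J mice, 6 per group (wt 23-28 g), inoculated ip with 1×10^6 L1210 cells on day 0. Treatment was given ip in 0.9% NaCl with 0.5% Tween-80, starting 24 h later. Weight change was taken on day 8. Mice were observed daily until death or 45 days. Median survival T/C and %ILS = (T/C − 1) × 100 came from survivors per NCI protocols, and 45-day survivors were counted.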

[6] = test system: L1210; test: Antitumor activity was determined against the ic implanted L1210 lymphoid leukemia in mice by […] at 100 mg/kg (1 qd treatment schedule) dosage; 17.5-7.0; assay type: functional, Mus musculus; how it was run: as §1
[7] = test system: L1210; test: Antitumor activity was determined against the ic implanted L1210 lymphoid leukemia in mice by change in […] at 100 mg/kg (1 qd treatment schedule) dosage; assay type: functional, Mus musculus
How it was run: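 DBA/2J mice, 6 per group (wt 26-32 g), inoculated ic with 1×10^5 L1210 cells on day 0. Dosing ip began 24 h after inoculation, with a sonicated solution or suspension in 0.9% NaCl containing 0.5% Tween-80, given over a range of doses. Animals were followed daily until death. Body weight change, median survival T/C, and %ILS = (T/C − 1) × 100 were computed from survivors per NCI protocols.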

[8] = test system: L1210; test: Antitumor activity against ip implanted L1210 leukemia in mice expressed as active dose range (1 qd treatment schedule) required to produce increase in life span by >25% was determined; Range is 100-250; assay type: functional, Mus musculus; how it was run: as §2
[9] = test system: L1210; test: Antitumor activity was determined against the ip implanted L1210 leukemia in mice by 45-day survivors in mice at 200 mg/kg (treatment of 1qd schedule) dosage; assay type: functional, Mus musculus; settings: route intraperitoneal
How it was run: (§3)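 DBA/2J mice in groups of 6 (wt 23-28 g) were inoculated ip with 1×10^6 L1210 cells on day 0. Dosing was ip from 24 h, in 0.9% NaCl with 0.5% Tween-80 (conjugates sonicated), across a range of doses. Mice were observed daily until death or 45 days. Median T/C was computed from survivors per NCI protocols, and ILS = (T/C − 1)×100.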

[10] = test system: L1210; test: Antitumor activity was determined against the ic implanted L1210 lymphoid leukemia in mice by percent increase in life span at 100 mg/kg (1 qd treatment schedule) dosage; assay type: functional, Mus musculus; how it was run: as §1
[11] = test system: L1210; test: Antitumor activity was determined against the ip implanted L1210 leukemia in mice by percent increase in life span at 200 mg/kg (treatment of 1qd schedule) dosage; assay type: functional, Mus musculus; settings: route intraperitoneal; how it was run: as §3
[12] = test system: P388; test: Antitumor activity was determined against the ip implanted L1210 leukemia in mice by change in […] at 100 mg/kg (treatment of 1qd schedule) dosage; assay type: functional, Mus musculus; settings: route intraperitoneal, in the assay text read “P388 leukemia” for “L1210 leukemia”
[13] = test system: P388; test: Antitumor activity against ip implanted P388 leukemia in mice expressed as active dose range (1 qd treatment schedule) required to produce increase in life span by >25% was determined; Range is 50-100; assay type: functional, Mus musculus
How it was run: (§4)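 P388 leukemia: 1 × 10^6 cells were given ip on day 0 to DBA/2J mice, groups of 6 (23-33 g). Treatment was ip from 24 h after inoculation, vehicle 0.9% NaCl with 0.5% Tween-80. Mice were observed daily until death or 45 days. Median survival T/C was calculated from survivors per NCI protocols, and ILS = (T/C − 1) × 100. Active range means doses giving ILS ≥25%; optimal dose means greatest ILS.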

[14] = test system: P388; test: Antitumor activity against the ip implanted P388 leukemia in mice expressed as optimal dose (1 qd treatment schedule) required to produce greatest increase in life span was determined; assay type: functional, Mus musculus; how it was run: as §4
[15] = test system: P388 leukemia (mouse); test: Antitumor activity was determined against the ip implanted P388 leukemia in mice by 45-day survivors in mice at 100 mg/kg (treatment of 1qd schedule) dosage; settings: route intraperitoneal
[16] = test system: P388; test: Antitumor activity was determined against the ip implanted P388 leukemia in mice by percent increase in life span at 100 mg/kg (treatment of 1qd schedule) dosage; settings: route intraperitoneal
[17] = test system: L1210; test: Antitumor activity was determined against the ip implanted L1210 leukemia in mice by median survival time at 200 mg/kg (treatment of 1qd schedule) dosage; 17.5/7.0; settings: route intraperitoneal
[18] = test system: P388; test: Antitumor activity was determined against the ip implanted P388 leukemia in mice by range in survival days at 100 mg/kg (treatment of 1qd schedule) dosage; Range is 28->45; settings: route intraperitoneal
[19] = test system: P388; test: Antitumor activity was determined against the ip implanted P388 leukemia in mice by percent median survival rate (treated/control) at 100 mg/kg (treatment of 1qd schedule) dosage; >45.0/12.0; settings: route intraperitoneal

CCCCCCCCCCCCCCCC(=O)OC[C@H]1O[C@@H](n2ccc(N)nc2=O)[C@@H](O)[C@@H]1O
Range [1]: 12
Range [2]: 14
Optimal dose [3]: 100 mg
Optimal dose [4]: 200 mg/kg/day
Weight change [5]: 2 g mouse-1
median survival time [6]: 17.5 days
Weight change [7]: -2.03 g mouse-1
Active dose range [8]: 100 mg/kg/day
Survivors [9]: 1
ILS [10]: 150
ILS [11]: 150
Weight change [12]: 0.3 g mouse-1
Active dose range [13]: 50 mg/kg/day
Optimal dose [14]: 100 mg
Survivors [15]: 4
ILS [16]: >275
median survival time [17]: 17.5 days
Range [18]: 28
median survival time [19]: > 45 days
